# What was measured:
# NCI-H187 = assay: Cytotoxicity against human NCI-H187 cells; type: functional, cell-based
# In short: (§1)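 Human breast cancer (BC) and small cell lung cancer (NCI-H187) lines; colorimetric assay per Skehan; IC50 read-out; ellipticine as reference.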
# [1] = test system: Mycobacterium tuberculosis; assay: Antimicrobial activity against Mycobacterium tuberculosis H37Ra by microplate alamar blue assay; type: functional
# In short: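 M. tuberculosis H37Ra in microplate Alamar Blue assay; MIC read-out; isoniazid and kanamycin sulfate as reference drugs.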
# Plasmodium falciparum [2] = assay: Antimicrobial activity against Plasmodium falciparum; type: functional, organism-based
# In short: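 P. falciparum K1 (multidrug-resistant) kept in culture per Trager–Jensen; microculture radioisotope test; growth read as [3H]-hypoxanthine uptake; IC50 = concentration giving 50% fewer parasites; artemisinin as reference standard.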
# Human alphaherpesvirus 1 = assay: Antiviral activity against HSV1; type: functional, organism-based
# In short: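 Herpes simplex type 1 antiviral test by colorimetric method per Skehan; IC50 read-out; acyclovir as reference.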
# Plasmodium falciparum [3] = assay: Antimalarial activity against Plasmodium falciparum K1 by [3H]hypoxanthine uptake; type: functional, organism-based
# In short: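 Multidrug-resistant K1 parasites cultured per Trager–Jensen. In vitro microculture radioisotope test, with parasite growth read as [3H]-hypoxanthine uptake. IC50 is the concentration giving 50% reduction in parasite growth. Artemisinin run as standard.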
# [4] = Cytotoxicity against human BC clls; type: functional, cell-based; in short: as §1
structure (smiles),measurement,setting,value
OCCCCCCCCCCCCCC#CC#CCCCCc1ccco1,IC50,NCI-H187,12.4 µg/mL
same,MIC,[1],6.25 µg/mL
O=C(O)CCCC#CC#CCCCCCCCCCCCc1ccco1,IC50,Plasmodium falciparum [2],50 µg/mL
same,IC50,Human alphaherpesvirus 1,47 µg/mL
O=C(O)CCCC#CCCCCCCCCCCCCCc1ccco1,IC50,Human alphaherpesvirus 1,19.4 µg/mL
COC(=O)CCCC#CCCCCCCCCCCCCCc1ccco1,MIC,[1],3.1 µg/mL
COC(=O)CCCC#CC#CCCCCCCCCCCCc1ccco1,IC50,Plasmodium falciparum [2],3.7 µg/mL
Nc1nc2c(ncn2COCCO)c(=O)[nH]1 [ACYCLOVIR],IC50,Human alphaherpesvirus 1,1.1 µg/mL
C[C@@H]1CC[C@H]2[C@@H](C)C(=O)O[C@@H]3O[C@@]4(C)CC[C@@H]1[C@]32OO4 [ARTEMISININ],IC50,Plasmodium falciparum [3],0.001 µg/mL
Cc1c2ccncc2c(C)c2c1[nH]c1ccccc12 [ELLIPTECINE],IC50,[4],0.32 µg/mL
NNC(=O)c1ccncc1 [ISONIAZID],MIC,[1],0.04 µg/mL
NC[C@H]1O[C@H](O[C@H]2[C@H](O)[C@@H](O[C@H]3O[C@H](CO)[C@@H](O)[C@H](N)[C@H]3O)[C@H](N)C[C@@H]2N)[C@H](O)[C@@H](O)[C@@H]1O.O=S(=O)(O)O [KANAMYCIN SULFATE],MIC,[1],2 µg/mL

# Reference: ChEMBL document CHEMBL1157224, “2-substituted furans from the roots of Polyalthia evecta” (J Nat Prod, 2006)
